Laboratory results published in ChEMBL document CHEMBL4020708, “Studies of CDK 8/19 inhibitors: Discovery of novel and selective CDK8/19 dual inhibitors and elimination of their CYP3A4 time-dependent inhibition potential” (Bioorg Med Chem, 2017).
Converted amounts (≈) assume the structure as drawn.

Legend:
[1] = target: Cyclin-dependent kinase 8 (Homo sapiens, UniProt P49336); experiment: Inhibition of CDK8 in human SW480 cells assessed as reduction in IFN-gamma induced STAT1 phosphorylation at Ser727 residues preincubated for 2 hrs followed by IFN-gamma addition measured after 1 hr by In-cell western assay; format: cell-based
Summary of the method: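 SW480 cells kept in L-15 with 10% FBS at 37 °C and plated at 6000 cells/well overnight. Compound applied 2 h, then 10 ng/mL IFN-γ for 1 h. Cells fixed, permeabilized and blocked, then probed overnight at 4 °C with anti-pSTAT1 Ser727. IRDye 800CW secondary plus DRAQ5 for DNA, Odyssey imaging.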

[2] = target: CDK8/Cyclin C (Homo sapiens, UniProt P49336); experiment: Inhibition of kinase tracer 236 binding to full length N terminal GST-tagged human CDK8 (1 to 464 end residues) /CycC ( 1 to 283 end residues) expressed in baculovirus expression system after 60 min by TR-FRET assay
Summary of the method: (§1)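 TR-FRET ligand displacement using 20 nM GST-CDK8/CycC or GST-CDK19/CycC, 20 nM Kinase Tracer 236 and Tb-anti-GST antibody. Buffer 25 mM HEPES, 10 mM MgCl₂, 2 mM DTT, 0.01% Tween-20. Incubated 60 min at rt.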

[3] = Solubility of the compound at pH 6.8; format: physicochemical; conditions: buffer
Summary of the method: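 Compound added from DMSO solution to JP 2nd disintegration fluid (pH 6.8) and incubated. Precipitate removed by filtration, and filtrate concentration measured by plate reader or HPLC.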

[4] = target: CYP3A4 (Homo sapiens, UniProt P08684); experiment: Time-dependent inhibition of CYP3A4 in human liver microsomes assessed as reduction in testosterone to 6beta-hydroxytestosterone conversion by measuring remaining activity at 30 uM preincubated for 60 mins followed by testosterone addition measured after 20 mins in presence of NADPH by UPLC analysis relative to control; format: ADME; conditions: probe testosterone (6beta-hydroxylation), read-out: Activity
Summary of the method: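 Compound at 30 μM preincubated with human liver microsomes in phosphate buffer pH 7.4 at 37 °C for 0 or 60 min with an NADPH-generating system. Testosterone then added for 20 min, and 6β-hydroxytestosterone measured by UPLC. Activity expressed as % of DMSO control; % remaining taken after 60 min preincubation.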

[5] = target: Cyclin-C/Cyclin-dependent kinase 19 (Homo sapiens, UniProt Q9BWU1); experiment: Inhibition of kinase tracer 236 binding to GST-tagged CDK19/CycC (unknown origin) after 60 min by TR-FRET assay; format: protein-complex assay; summary of the method: as §1
[6] = tested on: Liver; experiment: Intrinsic clearance in mouse liver microsomes at 1 umol/L after 15 to 30 mins in presence of NADPH by LC/MS/MS analysis; format: ADME, microsome; conditions: 1 µM
Summary of the method: (§2)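 Human or mouse liver microsomes at 0.2 mg/mL protein in 50 mmol/L phosphate buffer pH 7.4 with 1 μmol/L compound. Reaction started with an NADPH-generating system and stopped at 15 and 30 min with acetonitrile. LC/MS/MS readout. Intrinsic clearance taken as initial metabolic velocity (slope of concentration-time) divided by compound concentration.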

[7] = tested on: Plasma; experiment: Drug level in mouse plasma treated with (E)-3-(4-(1-Methyl-1H-pyrazol-4-yl)pyridin-3-yl)-N-(4-(morpholinomethyl)phenyl)acrylamide at 1 mg/kg, po administered as cassette dose measured up to 8 hrs by LC/MS/MS analysis; format: ADME, organism-based; conditions: in vivo
Summary of the method: (§3)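 Cassette dosing to non-fasted mice, 1 mg/kg po (0–8 h). Plasma obtained from blood by centrifugation, deproteinized with acetonitrile, centrifuged, and the supernatant analysed by LC/MS/MS.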

[8] = tested on: Liver; experiment: Intrinsic clearance in human liver microsomes at 1 umol/L after 15 to 30 mins in presence of NADPH by LC/MS/MS analysis; format: ADME, microsome; conditions: 1 µM; summary of the method: as §2
[9] = Oral bioavailability in mouse at 1 mg/kg administered as cassette dose measured up to 8 hrs by LC/MS/MS analysis; format: ADME, organism-based; conditions: in vivo
Summary of the method: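 Bioavailability from mouse cassette dosing, 0.1 mg/kg iv and 1 mg/kg po, non-fasted animals. Plasma was deproteinized with acetonitrile and compound quantified by LC/MS/MS.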

[10] = Total clearance in mouse at 1 mg/kg, po administered as cassette dose measured up to 8 hrs by LC/MS/MS analysis; format: ADME, organism-based; conditions: in vivo
[11] = AUC (0 to 8 hrs) in mouse at 1 mg/kg, po administered as cassette dose by LC/MS/MS analysis; format: ADME, organism-based; parameters: time < 8 hr, dose 1 mg/kg, route oral; conditions: in vivo; summary of the method: as §3
[12] = Cmax in mouse at 1 mg/kg, po administered as cassette dose measured up to 8 hrs by LC/MS/MS analysis; format: ADME, organism-based; parameters: dose 1 mg/kg, route oral; conditions: in vivo; summary of the method: as §3
[13] = MRT in mouse at 1 mg/kg, po administered as cassette dose measured up to 8 hrs by LC/MS/MS analysis; format: ADME, organism-based; conditions: in vivo; summary of the method: as §3

Chain of Cyclin-dependent kinase 8 (P49336 whole entry): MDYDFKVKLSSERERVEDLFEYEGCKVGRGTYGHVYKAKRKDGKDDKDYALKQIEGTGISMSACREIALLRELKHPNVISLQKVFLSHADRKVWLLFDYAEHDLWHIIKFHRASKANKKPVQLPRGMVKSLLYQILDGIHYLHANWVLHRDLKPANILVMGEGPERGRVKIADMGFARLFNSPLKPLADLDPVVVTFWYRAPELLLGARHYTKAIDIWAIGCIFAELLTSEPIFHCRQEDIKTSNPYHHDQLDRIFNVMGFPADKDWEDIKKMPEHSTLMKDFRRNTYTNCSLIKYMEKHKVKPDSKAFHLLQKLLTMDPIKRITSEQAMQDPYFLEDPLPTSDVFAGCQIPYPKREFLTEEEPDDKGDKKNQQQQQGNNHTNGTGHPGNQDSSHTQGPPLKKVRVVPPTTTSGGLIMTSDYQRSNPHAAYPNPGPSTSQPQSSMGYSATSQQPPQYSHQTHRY
Chain of CDK8/Cyclin C (P49336 whole entry): as above
Chain of CDK8/Cyclin C (P24863 whole entry, further chain): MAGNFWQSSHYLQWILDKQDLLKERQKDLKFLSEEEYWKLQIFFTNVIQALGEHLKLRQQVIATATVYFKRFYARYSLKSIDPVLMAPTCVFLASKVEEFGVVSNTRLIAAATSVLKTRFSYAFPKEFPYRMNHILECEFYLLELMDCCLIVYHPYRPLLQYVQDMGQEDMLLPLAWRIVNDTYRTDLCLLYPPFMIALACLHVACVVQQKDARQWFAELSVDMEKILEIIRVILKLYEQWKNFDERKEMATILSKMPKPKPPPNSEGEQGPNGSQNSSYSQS
Chain of Cyclin-C/Cyclin-dependent kinase 19 (Q9BWU1 whole entry): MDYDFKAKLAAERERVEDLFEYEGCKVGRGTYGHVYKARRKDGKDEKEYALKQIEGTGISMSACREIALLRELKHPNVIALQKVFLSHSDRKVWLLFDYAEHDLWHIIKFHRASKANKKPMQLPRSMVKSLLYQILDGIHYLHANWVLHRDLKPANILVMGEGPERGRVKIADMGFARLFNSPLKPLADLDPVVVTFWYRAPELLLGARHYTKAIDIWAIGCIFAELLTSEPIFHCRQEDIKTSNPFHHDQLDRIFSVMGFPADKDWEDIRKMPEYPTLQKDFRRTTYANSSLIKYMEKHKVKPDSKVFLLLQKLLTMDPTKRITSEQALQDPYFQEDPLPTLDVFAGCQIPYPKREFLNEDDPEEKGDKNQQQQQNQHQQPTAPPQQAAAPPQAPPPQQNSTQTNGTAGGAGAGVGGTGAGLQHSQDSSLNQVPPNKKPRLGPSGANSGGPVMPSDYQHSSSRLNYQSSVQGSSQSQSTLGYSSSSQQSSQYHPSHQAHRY
Chain of Cyclin-C/Cyclin-dependent kinase 19 (P24863 whole entry, further chain): as the sequence (P24863 whole entry, further chain) above
Chain of CYP3A4 (P08684 whole entry): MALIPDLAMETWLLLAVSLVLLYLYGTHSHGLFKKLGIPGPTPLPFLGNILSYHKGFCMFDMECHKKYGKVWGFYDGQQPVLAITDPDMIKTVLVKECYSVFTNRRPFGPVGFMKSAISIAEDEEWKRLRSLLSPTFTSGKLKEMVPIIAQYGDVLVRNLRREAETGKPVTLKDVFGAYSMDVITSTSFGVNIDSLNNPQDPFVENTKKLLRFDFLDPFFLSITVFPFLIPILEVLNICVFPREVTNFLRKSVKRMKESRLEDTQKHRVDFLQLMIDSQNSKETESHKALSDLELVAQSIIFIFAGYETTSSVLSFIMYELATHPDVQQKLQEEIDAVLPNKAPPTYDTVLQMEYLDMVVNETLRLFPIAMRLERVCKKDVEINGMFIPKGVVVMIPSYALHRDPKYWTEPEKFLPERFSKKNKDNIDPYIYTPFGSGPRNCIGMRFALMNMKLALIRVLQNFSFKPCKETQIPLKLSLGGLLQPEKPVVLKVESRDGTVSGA

Structure (SMILES) | EC50 [1] [nM] | IC50 [2] [nM] | activity at 20 min, 30 µM [4] [%] | further results
Cn1cc(-c2ccncc2/C=C/C(=O)Nc2ccc(CN3CC(F)(F)C3)cc2)cn1 | 84 | 11 | 98 | solubility [3]: 44 µg/mL (≈ 107 µM)
O=C(/C=C/c1cnccc1-c1cnn(C2CC2)c1)Nc1ccc2c(c1)CCN(CC(F)(F)F)C2 | 14 | 7.1 | 88 | solubility [3]: 3.9 µg/mL (≈ 8.34 µM)
O=C(/C=C/c1cnccc1-c1ccc2[nH]cnc2c1)Nc1ccc(CN2CCOCC2)cc1 | 10 | 1.5 |  | 
Cn1cc(-c2ccncc2/C=C/C(=O)Nc2ccc3c(c2)CCN(CC(F)(F)F)C3)cn1 | 7 | 4.5 | 91 | solubility [3]: > 81 µg/mL
Cn1cc(-c2ccncc2/C=C/C(=O)Nc2ccc(CN3CC4CC3CO4)cc2)cn1 (stereo unspecified) | 19 | 16 | 100 | solubility [3]: > 82 µg/mL
Cn1cc(-c2ccncc2/C=C/C(N)=O)cn1 | > 10000 | > 10000 |  | 
Cn1cc(-c2ccnc(O)c2/C=C/C(=O)Nc2ccc(CN3CCOCC3)cc2)cn1 | > 10000 | > 10000 | 89 | 
Cn1cc(-c2ccncc2CCC(=O)Nc2ccc(CN3CCOCC3)cc2)cn1 | 95 | 41 | 71 | IC50 [5]: 50 nM
Cn1cc(-c2ccncc2/C=C/C(=O)Nc2ccc(CN3C4CCC3COC4)cc2)cn1 | 17 | 6.3 | 99 | 
O=C(/C=C/c1cnccc1-c1cnn(C2CC2)c1)Nc1ccc(CN2CC3CC2CO3)cc1 (stereo unspecified) | 3.1 | 9.6 | 101 | solubility [3]: > 92 µg/mL
O=C(/C=C/c1cnccc1-c1cnn(C2CC2)c1)Nc1ccc(CN2CC3CC(C2)O3)cc1 | 5.5 | 6.7 | 108 | solubility [3]: 60 µg/mL (≈ 136 µM)
Cn1cc(-c2ccncc2/C=C/C(=O)Nc2ccc3c(c2)CN(CC(F)(F)F)CC3)cn1 | 8.4 | 3.2 | 22 | solubility [3]: 8.9 µg/mL (≈ 20.2 µM)
Cn1cc(-c2ccncc2/C=C/C(=O)Nc2ccc(CN3CCOCC3=O)cc2)cn1 |  |  |  | Drug metabolism [7]: Metabolite_Detected
COc1ccc(-c2ccncc2/C=C/C(=O)Nc2ccc(CN3CCOCC3)cc2)s1 | 97 | 28 |  | 
Cn1cc(-c2ccncc2/C=C/C(=O)Nc2ccccc2)cn1 | 110 | 51 | 97 | solubility [3]: 26 µg/mL (≈ 85.4 µM)
Cn1cc(-c2ccncc2/C=C/C(=O)Nc2ccc(CNCCO)cc2)cn1 |  |  |  | Drug metabolism [7]: Metabolite_Detected
O=C(/C=C/c1cncc(F)c1-c1cnn(C2CC2)c1)Nc1ccc(CN2CCOCC2)cc1 | 2.3 | 6.5 | 46 | 
Cn1cc(-c2cc[n+]([O-])cc2/C=C/C(=O)Nc2ccc(CN3CCOCC3)cc2)cn1 |  |  |  | Drug metabolism [7]: Metabolite_Detected
O=C(CCc1cnccc1-c1cnn(C2CC2)c1)Nc1ccc(CN2CCOCC2)cc1 | 130 | 29 | 59 | IC50 [5]: 41 nM
NC(=O)c1ccc(-c2ccncc2/C=C/C(=O)Nc2ccc(CN3CCOCC3)cc2)s1 | 690 | 8.3 |  | 

Second part, led by results:

EC50 [1] [nM] | IC50 [2] [nM] | activity at 20 min, 30 µM [4] [%] | Structure (SMILES) | further results
11 to 50 | 6.4 to 24 |  | O=C(/C=C/c1cnccc1-c1cnn(C(F)F)c1)Nc1ccc(CN2CCOCC2)cc1 | 
150 | 28 |  | O=C(/C=C/c1cnccc1-c1cnn(CC(F)(F)F)c1)Nc1ccc(CN2CCOCC2)cc1 | 
27 | 20 | 59 | CC1COCCN1Cc1ccc(NC(=O)/C=C/c2cnccc2-c2cnn(C)c2)cc1 (stereo unspecified) | solubility [3]: > 75 µg/mL
110 | 27 |  | O=C(/C=C/c1cnccc1-c1cnsc1)Nc1ccc(CN2CCOCC2)cc1 | 
140 | 41 |  | O=C(/C=C/c1cnccc1-c1cncs1)Nc1ccc(CN2CCOCC2)cc1 | 
21 to 370 | 0.54 to 80 |  | O=C(/C=C/c1cnccc1-c1cn[nH]c1)Nc1ccc(CN2CCOCC2)cc1 | IC50 [5]: 100 nM; intrinsic clearance [6]: 6.7 µL/min/mg; Drug metabolism [7]: Metabolite_Detected; microsomal intrinsic clearance [8]: 5.1 µL/min/mg
12 | 8.1 |  | COc1ncc(-c2ccncc2/C=C/C(=O)Nc2ccc(CN3CCOCC3)cc2)s1 | 
> 10000 | 4800 |  | Cn1cnc2cc(-c3ccncc3/C=C/C(=O)Nc3ccc(CN4CCOCC4)cc3)ccc21 | 
28 | 4.5 |  | O=C(/C=C/c1cnccc1-c1cnn(Cc2ccccc2)c1)Nc1ccc(CN2CCOCC2)cc1 | bioavailability [9]: 15.5%; CL/F [10]: 96.1 mL/min/kg; intrinsic clearance [6]: 118 µL/min/mg; AUC(0-t) at 8 h [11]: 26.9 ng·h/mL; Cmax [12]: 15.7 ng/mL; microsomal intrinsic clearance [8]: 78 µL/min/mg; MRT [13]: 1.2 h
2.4 | 2.5 |  | Cn1cnc2ccc(-c3ccncc3/C=C/C(=O)Nc3ccc(CN4CCOCC4)cc3)cc21 | 
3.6 | 5.2 | 60 | Cn1cc(-c2c(F)cncc2/C=C/C(=O)Nc2ccc(CN3CCOCC3)cc2)cn1 | 
16 | 6.7 | 84 | CC1CN(Cc2ccc(NC(=O)/C=C/c3cnccc3-c3cnn(C)c3)cc2)CCO1 (stereo unspecified) | 
1300 | 990 |  | Cn1cc(-c2cc(N)ncc2/C=C/C(=O)Nc2ccc(CN3CCOCC3)cc2)cn1 | 
17 | 6.2 | 69 | Cn1cc(-c2ccncc2/C=C/C(=O)Nc2ccc(CN3CCC(F)(F)C3)cc2)cn1 | solubility [3]: 33 µg/mL (≈ 77.9 µM)
11 | 6.4 | 54 | O=C(/C=C/c1cnccc1-c1cnn(C2CC2)c1)Nc1ccc(CN2CCOCC2)cc1 | bioavailability [9]: 51.2%; IC50 [5]: 7.6 nM; CL/F [10]: 25.4 mL/min/kg; intrinsic clearance [6]: 64 µL/min/mg; AUC(0-t) at 8 h [11]: 340 ng·h/mL; Cmax [12]: 208 ng/mL; microsomal intrinsic clearance [8]: 25 µL/min/mg; MRT [13]: 1.5 h
